pIC50: −log10 of the molar value.
Legend:
[1] = target: Ribosomal protein S6 kinase alpha-4 (Homo sapiens) (UniProt O75676); test: Inhibition of wild-type human partial length C-terminal RPS6KA4 kinase domain 2 (M375 to T705 residues) expressed in HEK293 cells assessed as residual activity at 1000 nM after 30 mins by Kinomescan method relative to control; assay type: cell-based
[2] = system: Epidermal growth factor receptor (Homo sapiens), P00533 [G719C]; test: Inhibition of human partial length EGFR G719C mutant (R669 to V1011 residues) expressed in Escherichia coli BL21 assessed as residual activity at 1000 nM after 30 mins by Kinomescan method relative to control
Outline: (§1)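 KINOMEscan binding panel of 456 kinases, with the test compound at a single concentration of 1 µM. Read-out is Percent Control.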

[3] = target: CDK4/Cyclin D3 (Homo sapiens) (UniProt P11802+P30281); test: Inhibition of wild-type human full length CDK4/cyclinD3 (M1 to E303 residues) expressed in HEK293 cells assessed as residual activity at 1000 nM after 30 mins by Kinomescan method relative to control; assay type: cell-based
Outline: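 Single-point screen at a fixed 1 µM, run within a 456-kinase DiscoveRx KINOMEscan panel. Each kinase's read-out is Percent Control, i.e. signal relative to a control without compound. Hits were scored by a Percent Control < 35 cut-off, and an S(35) selectivity score was calculated across the non-mutant kinases.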

[4] = target: Ephrin type-A receptor 2 (Homo sapiens) (UniProt P29317); test: Inhibition of wild-type human partial length EPHA2 (T593 to V891 residues) expressed in Escherichia coli BL21 assessed as residual activity at 1000 nM after 30 mins by Kinomescan method relative to control
Ephrin type-A receptor 2 (Homo sapiens), sequence (P29317 whole entry, the tested form may be a part): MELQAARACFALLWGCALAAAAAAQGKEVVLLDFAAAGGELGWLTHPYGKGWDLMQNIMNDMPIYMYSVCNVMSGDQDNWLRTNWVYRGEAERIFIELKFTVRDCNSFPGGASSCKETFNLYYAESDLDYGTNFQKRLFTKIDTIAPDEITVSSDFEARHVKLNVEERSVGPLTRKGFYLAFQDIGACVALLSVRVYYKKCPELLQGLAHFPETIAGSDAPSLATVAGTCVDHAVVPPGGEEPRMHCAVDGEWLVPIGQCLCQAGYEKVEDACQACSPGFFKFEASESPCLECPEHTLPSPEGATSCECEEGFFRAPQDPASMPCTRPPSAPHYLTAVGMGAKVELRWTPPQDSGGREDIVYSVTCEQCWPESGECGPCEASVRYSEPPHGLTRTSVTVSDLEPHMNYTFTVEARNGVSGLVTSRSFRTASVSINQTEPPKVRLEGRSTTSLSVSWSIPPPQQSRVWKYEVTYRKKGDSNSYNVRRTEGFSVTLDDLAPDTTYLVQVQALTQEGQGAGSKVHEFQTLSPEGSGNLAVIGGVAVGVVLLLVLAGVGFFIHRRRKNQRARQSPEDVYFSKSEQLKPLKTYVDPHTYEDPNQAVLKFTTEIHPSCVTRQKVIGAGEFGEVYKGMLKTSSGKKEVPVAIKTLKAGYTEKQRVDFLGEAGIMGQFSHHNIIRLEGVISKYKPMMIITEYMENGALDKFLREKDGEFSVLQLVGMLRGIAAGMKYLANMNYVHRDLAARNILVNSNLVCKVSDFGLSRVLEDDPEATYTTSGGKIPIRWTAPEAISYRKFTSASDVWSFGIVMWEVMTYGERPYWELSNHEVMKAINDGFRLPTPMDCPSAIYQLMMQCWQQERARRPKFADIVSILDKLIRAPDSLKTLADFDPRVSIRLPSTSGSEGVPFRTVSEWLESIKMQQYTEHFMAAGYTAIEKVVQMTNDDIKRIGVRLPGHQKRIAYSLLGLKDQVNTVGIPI

[5] = target: SRSF protein kinase 1 (Homo sapiens) (UniProt Q96SB4); test: Inhibition of wild-type human full length SRPK1 (M1 to S655 residues) expressed in Escherichia coli BL21 assessed as residual activity at 1000 nM after 30 mins by Kinomescan method relative to control
[6] = target: Serine/threonine-protein kinase D1 (Homo sapiens) (UniProt Q15139); test: Inhibition of wild-type human partial length PRKD1 (G551 to E870 residues) expressed in Escherichia coli BL21 assessed as residual activity at 1000 nM after 30 mins by Kinomescan method relative to control
Serine/threonine-protein kinase D1 (Homo sapiens), sequence (Q15139 whole entry, the tested form may be a part): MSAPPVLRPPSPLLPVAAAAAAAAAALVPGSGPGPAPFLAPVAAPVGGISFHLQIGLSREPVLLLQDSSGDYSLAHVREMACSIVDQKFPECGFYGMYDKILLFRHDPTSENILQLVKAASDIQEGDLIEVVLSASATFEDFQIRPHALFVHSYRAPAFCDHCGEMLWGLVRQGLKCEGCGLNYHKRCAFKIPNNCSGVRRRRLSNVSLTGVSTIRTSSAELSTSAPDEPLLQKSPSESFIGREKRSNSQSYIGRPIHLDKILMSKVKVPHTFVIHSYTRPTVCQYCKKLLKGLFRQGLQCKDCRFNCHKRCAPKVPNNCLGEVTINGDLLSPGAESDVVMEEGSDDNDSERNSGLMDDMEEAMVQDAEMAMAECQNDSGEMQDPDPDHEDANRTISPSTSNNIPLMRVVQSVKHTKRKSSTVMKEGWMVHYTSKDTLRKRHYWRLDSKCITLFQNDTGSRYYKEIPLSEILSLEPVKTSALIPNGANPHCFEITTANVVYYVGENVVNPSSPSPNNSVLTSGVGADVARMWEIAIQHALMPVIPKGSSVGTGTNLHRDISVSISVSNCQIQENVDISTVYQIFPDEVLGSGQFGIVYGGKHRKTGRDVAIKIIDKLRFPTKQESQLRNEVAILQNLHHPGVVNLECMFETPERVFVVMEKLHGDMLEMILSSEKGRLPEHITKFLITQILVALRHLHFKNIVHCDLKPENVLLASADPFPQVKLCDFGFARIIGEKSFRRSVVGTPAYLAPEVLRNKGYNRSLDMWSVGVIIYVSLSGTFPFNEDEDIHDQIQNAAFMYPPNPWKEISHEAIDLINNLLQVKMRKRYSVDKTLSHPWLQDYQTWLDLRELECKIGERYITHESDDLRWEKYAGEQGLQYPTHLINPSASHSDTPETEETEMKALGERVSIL

[7] = target: Calcium/calmodulin-dependent protein kinase type IV (Homo sapiens) (UniProt Q16566); test: Inhibition of wild-type human partial length CAMK4 (A22 to A322 residues) expressed in Escherichia coli BL21 assessed as residual activity at 1000 nM after 30 mins by Kinomescan method relative to control
[8] = target: 5'-AMP-activated protein kinase catalytic subunit alpha-1 (Homo sapiens) (UniProt Q13131); test: Inhibition of wild-type human partial length AMPK alpha1 (M1 to E306 residues) expressed in Escherichia coli BL21 assessed as residual activity at 1000 nM after 30 mins by Kinomescan method relative to control
[9] = target: Cyclin-dependent kinase 18 (Homo sapiens) (UniProt Q07002); test: Inhibition of wild-type human full length PCTK3 (M3 to F474 residues) expressed in Escherichia coli BL21 assessed as residual activity at 1000 nM after 30 mins by Kinomescan method relative to control
Outline: (§2)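 Single-concentration screen at 1 µM across a 456-kinase KINOMEscan panel. The read-out is Percent Control for each kinase.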

[10] = target: Wee1-like protein kinase (Homo sapiens) (UniProt P30291); test: Inhibition of wild-type human partial length WEE1 (M291 to K575 residues) expressed in Escherichia coli BL21 assessed as residual activity at 1000 nM after 30 mins by Kinomescan method relative to control
Wee1-like protein kinase (Homo sapiens), sequence (P30291 whole entry, looked up, the tested form may be a part): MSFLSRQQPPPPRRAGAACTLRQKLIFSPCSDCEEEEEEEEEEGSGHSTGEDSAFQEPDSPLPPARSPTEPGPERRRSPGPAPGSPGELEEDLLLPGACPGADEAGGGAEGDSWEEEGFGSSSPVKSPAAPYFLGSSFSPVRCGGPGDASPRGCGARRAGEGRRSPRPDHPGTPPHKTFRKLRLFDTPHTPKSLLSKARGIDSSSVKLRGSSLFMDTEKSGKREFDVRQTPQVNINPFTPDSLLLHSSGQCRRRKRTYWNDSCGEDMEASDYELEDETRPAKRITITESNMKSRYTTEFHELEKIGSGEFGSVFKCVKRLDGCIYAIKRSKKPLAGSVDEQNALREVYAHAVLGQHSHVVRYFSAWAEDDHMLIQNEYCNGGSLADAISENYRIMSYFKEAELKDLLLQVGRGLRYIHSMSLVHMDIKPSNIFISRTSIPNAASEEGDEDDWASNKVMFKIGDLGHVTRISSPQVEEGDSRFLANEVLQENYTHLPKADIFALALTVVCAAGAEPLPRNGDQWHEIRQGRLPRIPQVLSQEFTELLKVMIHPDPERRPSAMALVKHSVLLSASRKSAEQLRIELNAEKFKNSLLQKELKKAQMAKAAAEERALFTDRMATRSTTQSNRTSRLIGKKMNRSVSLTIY

[11] = target: Serine/threonine-protein kinase Nek2 (Homo sapiens) (UniProt P51955); test: Inhibition of wild-type human partial length NEK2 (M1 to K309 residues) expressed in Escherichia coli BL21 assessed as residual activity at 1000 nM after 30 mins by Kinomescan method relative to control
Serine/threonine-protein kinase Nek2 (Homo sapiens), sequence (P51955 whole entry, the tested form may be a part, canonical isoform): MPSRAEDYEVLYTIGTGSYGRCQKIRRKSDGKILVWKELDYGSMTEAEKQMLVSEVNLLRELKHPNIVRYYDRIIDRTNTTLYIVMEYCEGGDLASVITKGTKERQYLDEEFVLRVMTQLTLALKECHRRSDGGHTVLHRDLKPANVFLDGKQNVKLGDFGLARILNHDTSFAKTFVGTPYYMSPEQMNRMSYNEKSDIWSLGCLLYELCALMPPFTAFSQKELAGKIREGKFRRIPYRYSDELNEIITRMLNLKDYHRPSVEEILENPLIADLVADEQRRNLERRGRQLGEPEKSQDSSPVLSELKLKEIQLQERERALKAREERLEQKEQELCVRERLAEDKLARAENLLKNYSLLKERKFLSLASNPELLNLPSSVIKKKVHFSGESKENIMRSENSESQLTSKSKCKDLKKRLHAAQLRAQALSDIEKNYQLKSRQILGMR

[12] = target: Phosphatidylinositol 4,5-bisphosphate 3-kinase catalytic subunit delta isoform (Homo sapiens) (UniProt O00329); test: Inhibition of wild-type human partial length PIK3CD (R108 to Q1044 residues) expressed in HEK293 cells assessed as residual activity at 1000 nM after 30 mins by Kinomescan method relative to control; assay type: cell-based
[13] = target: Mitogen-activated protein kinase 14 (Homo sapiens) (UniProt Q16539); test: Inhibition of wild-type human full length p38-alpha (M1 to S360 residues) expressed in Escherichia coli BL21 assessed as residual activity at 1000 nM after 30 mins by Kinomescan method relative to control
[14] = system: Epidermal growth factor receptor (Homo sapiens), P00533 [UNDEFINED MUTATION]; test: Inhibition of human partial length EGFR E746-A750del mutant expressed in Escherichia coli BL21 assessed as residual activity at 1000 nM after 30 mins by Kinomescan method relative to control; outline: as §1
[15] = target: Cyclin-dependent kinase 14 (Homo sapiens) (UniProt O94921); test: Inhibition of wild-type human full length PFTK1 (M1 to H451 residues) expressed in Escherichia coli BL21 assessed as residual activity at 1000 nM after 30 mins by Kinomescan method relative to control; outline: as §2
Cyclin-dependent kinase 14 (Homo sapiens), sequence (O94921 whole entry, the tested form may be a part): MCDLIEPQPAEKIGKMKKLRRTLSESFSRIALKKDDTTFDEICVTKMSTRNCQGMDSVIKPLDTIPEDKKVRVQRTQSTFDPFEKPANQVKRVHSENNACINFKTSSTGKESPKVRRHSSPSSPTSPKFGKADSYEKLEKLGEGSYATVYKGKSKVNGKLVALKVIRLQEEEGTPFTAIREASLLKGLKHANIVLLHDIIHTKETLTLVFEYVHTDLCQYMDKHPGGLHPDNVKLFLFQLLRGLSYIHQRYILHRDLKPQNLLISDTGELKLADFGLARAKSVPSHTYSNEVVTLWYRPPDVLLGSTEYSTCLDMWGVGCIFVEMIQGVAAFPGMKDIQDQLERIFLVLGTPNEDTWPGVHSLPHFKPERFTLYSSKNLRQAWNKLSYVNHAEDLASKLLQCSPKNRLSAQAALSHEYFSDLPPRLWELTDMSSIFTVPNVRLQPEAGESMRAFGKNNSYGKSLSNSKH

[16] = target: Dual specificity mitogen-activated protein kinase kinase 3 (Homo sapiens) (UniProt P46734); test: Inhibition of wild-type human full length MEK3 (M1 to S318 residues) expressed in HEK293 cells assessed as residual activity at 1000 nM after 30 mins by Kinomescan method relative to control; assay type: cell-based; outline: as §2
Dual specificity mitogen-activated protein kinase kinase 3 (Homo sapiens), sequence (P46734 whole entry, the tested form may be a part): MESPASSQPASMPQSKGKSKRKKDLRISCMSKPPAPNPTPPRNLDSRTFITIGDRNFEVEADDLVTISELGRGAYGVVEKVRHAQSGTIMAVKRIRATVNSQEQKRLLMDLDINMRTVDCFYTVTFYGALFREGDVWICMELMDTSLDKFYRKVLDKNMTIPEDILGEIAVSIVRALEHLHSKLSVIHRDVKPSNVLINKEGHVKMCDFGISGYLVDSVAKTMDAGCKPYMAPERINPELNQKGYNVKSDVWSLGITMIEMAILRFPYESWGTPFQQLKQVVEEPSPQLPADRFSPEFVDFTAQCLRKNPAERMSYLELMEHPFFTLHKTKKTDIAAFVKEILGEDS

Homo sapiens = species on record: Homo sapiens; test: Inhibition of human partial length FLT3 ITD/D835V double mutant expressed in Escherichia coli BL21 assessed as residual activity at 1000 nM after 30 mins by Kinomescan method relative to control; outline: as §1
[17] = target: Fibroblast growth factor receptor 4 (Homo sapiens, UniProt P22455); test: Inhibition of human recombinant His-tagged FGFR4 cytoplasmic domain ([…] residues) expressed in baculovirus using Tyr-4 peptide after 1 hr by FRET-based Z'-Lyte assay
[18] = target: Interferon-induced, double-stranded RNA-activated protein kinase (Homo sapiens) (UniProt P19525); test: Inhibition of wild-type human partial length PRKR (F247 to C551 residues) expressed in Escherichia coli BL21 assessed as residual activity at 1000 nM after 30 mins by Kinomescan method relative to control
Interferon-induced, double-stranded RNA-activated protein kinase (Homo sapiens), sequence (P19525 whole entry, the tested form may be a part): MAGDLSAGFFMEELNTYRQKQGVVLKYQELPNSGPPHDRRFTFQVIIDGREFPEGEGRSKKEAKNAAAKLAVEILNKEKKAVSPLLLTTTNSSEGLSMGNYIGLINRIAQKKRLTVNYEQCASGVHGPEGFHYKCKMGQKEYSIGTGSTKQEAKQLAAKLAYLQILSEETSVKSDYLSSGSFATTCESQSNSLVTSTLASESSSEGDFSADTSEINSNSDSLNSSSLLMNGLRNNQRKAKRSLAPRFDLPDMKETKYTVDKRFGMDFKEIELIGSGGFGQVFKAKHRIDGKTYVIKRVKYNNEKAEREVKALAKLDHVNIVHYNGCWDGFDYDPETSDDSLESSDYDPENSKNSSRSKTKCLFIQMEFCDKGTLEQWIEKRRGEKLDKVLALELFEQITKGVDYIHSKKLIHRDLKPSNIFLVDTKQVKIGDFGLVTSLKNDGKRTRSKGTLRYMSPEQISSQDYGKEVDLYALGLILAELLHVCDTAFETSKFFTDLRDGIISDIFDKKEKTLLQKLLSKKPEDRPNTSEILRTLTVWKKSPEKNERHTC

[19] = target: Tyrosine-protein kinase Fyn (Homo sapiens) (UniProt P06241); test: Inhibition of wild-type human partial length FYN (T243 to L534 residues) expressed in Escherichia coli BL21 assessed as residual activity at 1000 nM after 30 mins by Kinomescan method relative to control
Tyrosine-protein kinase Fyn (Homo sapiens), sequence (P06241 2-537 limits assumed): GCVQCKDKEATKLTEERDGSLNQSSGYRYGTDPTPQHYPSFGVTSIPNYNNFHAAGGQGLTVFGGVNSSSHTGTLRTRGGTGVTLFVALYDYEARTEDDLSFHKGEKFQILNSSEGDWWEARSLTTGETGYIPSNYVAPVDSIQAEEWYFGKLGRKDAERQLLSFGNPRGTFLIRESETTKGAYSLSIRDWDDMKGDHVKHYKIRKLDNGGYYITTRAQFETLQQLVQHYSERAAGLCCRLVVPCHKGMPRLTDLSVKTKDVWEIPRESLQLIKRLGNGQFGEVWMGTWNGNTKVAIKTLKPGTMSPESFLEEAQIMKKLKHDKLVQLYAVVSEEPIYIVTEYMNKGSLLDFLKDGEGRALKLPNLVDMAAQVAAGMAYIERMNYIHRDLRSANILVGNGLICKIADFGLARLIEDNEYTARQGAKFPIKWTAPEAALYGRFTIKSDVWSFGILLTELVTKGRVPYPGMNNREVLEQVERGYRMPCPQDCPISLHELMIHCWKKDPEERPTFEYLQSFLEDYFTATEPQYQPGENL

[20] = target: Phosphatidylinositol 3-kinase catalytic subunit type 3 (Homo sapiens) (UniProt Q8NEB9); test: Inhibition of wild-type human partial length VPS34 (S282 to H879 residues) expressed in HEK293 cells assessed as residual activity at 1000 nM after 30 mins by Kinomescan method relative to control; assay type: cell-based

Compound COc1cc(OC)c(Cl)c(N2Cc3cnc(Nc4ccc(F)cc4)nc3N(C3CCN(C(=O)/C=C/CN(C)C)CC3)C2=O)c1Cl has an Activity [1] of 93%, an Activity [2] of 87% and an Activity [3] of 100%. The Activity [4] was 100%, the Activity [5] was 80% and the Activity [6] was 73%. It also gave an Activity [7] of 96%, an Activity [8] of 96% and an Activity [9] of 93%. The Activity [10] was 100%, the Activity [11] was 53% and the Activity [12] was 93%. For the same compound, the Activity [13] was 98%, the Activity [14] was 100% and the Activity [15] was 92%. For the same compound, the Activity [16] was 90%, the Activity (Homo sapiens) was 98% and the pIC50 [17] was 7.11. For the same compound, the Activity [18] was 76%, the Activity [19] was 19% and the Activity [20] was 100%.

Source: ChEMBL document CHEMBL4043093, “2-Oxo-3, 4-dihydropyrimido[4, 5-d]pyrimidinyl derivatives as new irreversible pan fibroblast growth factor receptor (FGFR) inhibitors” (Eur J Med Chem, 2017)
